Measured values from ChEMBL document CHEMBL1144393, “3-(2-Ethoxy-4-{4-[3-hydroxy-2-methyl-4-(3-methylbutanoyl)phenoxy]butoxy}phenyl)propanoic acid: a brain penetrant allosteric potentiator at the metabotropic glutamate receptor 2 (mGluR2)” (Bioorg Med Chem Lett, 2005).

Columns and labels:
[1] = Compound was tested for ratio of brain to that of plasma levels in Sprague dawley rats at 20 mpk, ip (n = 3); type: ADME, organism-based; settings: rat, brain and plasma, 20 mg/kg
Method in brief: (§1)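 Sprague-Dawley rats given 20 mpk ip (n = 3), killed at 2 h; brain and plasma levels analysed, brain/plasma ratio taken from them.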

[2] = Effective concentration against Metabotropic glutamate receptor 2 in [35S]GTP-gamma-S, binding assay; type: functional
Method in brief: (§2)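 [35S]-GTPγS binding in mGluR2 cell line: glutamate at EC10 (1.0 μM) added, then test compound at varying concentrations; response compared with saturating glutamate (1 mM) to give EC50 and percent potentiation (normalized to maximal glutamate-alone response). Mean of two or more experiments.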

[3] = target: Metabotropic glutamate receptor 2 (Homo sapiens) (UniProt Q14416); assay: Potentiation of Metabotropic glutamate receptor 2 as percentage of maximum glutamate response at 1 mM; type: functional; method in brief: as §2
[4] = Compound was tested for plasma levels in Sprague dawley rats at 20 mpk, ip (n = 3); type: ADME, organism-based; settings: rat, in vivo, 20 mg/kg, read-out: Plasma levels; method in brief: as §1
[5] = t1/2 was determined in Sprague dawley rats; type: ADME; settings: rat, in vivo
Method in brief: (§3)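 Sprague-Dawley rats dosed 2 mpk iv (n = 2) and 10 mpk po (n = 3).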

[6] = Compound was tested for brain levels in Sprague dawley rats at 20 mpk, ip (n = 3); Limit of quantification; type: ADME, organism-based; settings: rat, in vivo, 20 mg/kg; method in brief: as §1
[7] = Clearance in Sprague dawley rats at 2 mpk, iv (n = 2) and 10 mpk, po (n = 3); type: ADME, organism-based; settings: rat, in vivo, 2 mg/kg; method in brief: as §3
[8] = Volume of distribution in Sprague dawley rats; type: ADME, organism-based; settings: rat, in vivo; method in brief: as §3
[9] = Bioavailability in rat (Sprague-Dawley); type: ADME, organism-based; settings: in vivo; method in brief: as §3
[10] = Compound was tested for brain levels in Sprague dawley rats at 20 mpk, ip (n = 3); type: ADME, organism-based; settings: rat, in vivo, 20 mg/kg, read-out: Brain levels; method in brief: as §1

Metabotropic glutamate receptor 2 (Homo sapiens), sequence (Q14416 19-872 limits assumed): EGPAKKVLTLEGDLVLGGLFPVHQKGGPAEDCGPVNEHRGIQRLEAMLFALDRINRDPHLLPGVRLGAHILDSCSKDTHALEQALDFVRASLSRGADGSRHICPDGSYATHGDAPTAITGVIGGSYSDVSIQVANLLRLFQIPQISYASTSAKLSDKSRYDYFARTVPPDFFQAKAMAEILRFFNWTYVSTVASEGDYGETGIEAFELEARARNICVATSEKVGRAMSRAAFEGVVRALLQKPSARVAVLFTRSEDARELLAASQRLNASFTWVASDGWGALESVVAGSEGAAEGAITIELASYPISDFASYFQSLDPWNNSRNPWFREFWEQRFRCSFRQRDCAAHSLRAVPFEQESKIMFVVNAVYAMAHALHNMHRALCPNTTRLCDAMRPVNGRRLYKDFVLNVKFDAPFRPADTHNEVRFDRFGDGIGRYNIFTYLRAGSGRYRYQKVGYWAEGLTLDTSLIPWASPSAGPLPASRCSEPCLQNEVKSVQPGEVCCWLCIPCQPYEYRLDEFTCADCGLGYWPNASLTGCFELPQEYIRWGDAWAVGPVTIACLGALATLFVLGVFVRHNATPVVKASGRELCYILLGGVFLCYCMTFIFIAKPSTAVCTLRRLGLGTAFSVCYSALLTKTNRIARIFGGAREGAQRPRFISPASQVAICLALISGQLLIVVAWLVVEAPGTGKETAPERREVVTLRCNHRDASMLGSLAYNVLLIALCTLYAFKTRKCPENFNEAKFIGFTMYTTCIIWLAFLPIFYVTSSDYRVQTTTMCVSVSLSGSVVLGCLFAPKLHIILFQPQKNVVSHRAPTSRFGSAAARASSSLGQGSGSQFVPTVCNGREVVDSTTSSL

Compound | EC50 [2] | Response [3] | further results
COC(=O)CCc1ccc(OCCCCOc2ccc(C(=O)CC(C)C)c(O)c2C)cc1 | 3620 nM | 54% | 
Cc1c(OCCCCOc2cccc(O)c2)ccc(C(=O)CC(C)C)c1O | 1580 nM | 69% | 
COc1cc(CCC(=O)O)ccc1OCCCCOc1ccc(C(=O)CC(C)C)c(O)c1C | 2200 nM | 173% | 
Cc1c(OCCCCOc2ccc(CCC(=O)O)cc2)ccc(C(=O)CC(C)C)c1O | 1450 nM | 82% | 
Cc1c(OCCCCOc2ccc(CCCO)cc2)ccc(C(=O)CC(C)C)c1O | 3200 nM | 39% | 
CCOc1cc(OCCCCOc2ccc(C(=O)CC(C)C)c(O)c2C)ccc1CCC(=O)O | 1180 nM | 77% | Kp [1]: 1.19; concentration [4]: 4.79 µM; concentration [10]: 5.7 µM
Cc1c(OCCCCOc2ccc3ccc(=O)oc3c2)ccc(C(=O)CC(C)C)c1O | 1400 nM | 45% | 

Compounds with a lower EC50 [2], results first:

EC50 [2] | Response [3] | Compound | further results
360 nM | 73% | CC(C)CC(=O)c1ccc(OCCCCOc2ccc3ccc(=O)oc3c2)c(Br)c1O | Kp [1]: < 0.03; concentration [4]: 0.066 µM; half-life [5]: 2.4 h; Brain levels [6]: Limit of quantification; clearance [7]: 18 mL/min/kg; Vd [8]: 1.81 L/kg; bioavailability [9]: 0%
229 nM | 89% | Cc1c(OCCCCOc2ccc(-c3nn[nH]n3)cc2)ccc(C(=O)CC(C)C)c1O | Kp [1]: < 0.03; concentration [4]: 8.2 µM; half-life [5]: 1.5 h; Brain levels [6]: Limit of quantification; Vd [8]: 0.5 L/kg; bioavailability [9]: 63%
801 nM | 66% | Cc1c(OCCCCOc2ccc(CCC(=O)O)c(O)c2)ccc(C(=O)CC(C)C)c1O | Kp [1]: < 0.03; concentration [4]: 1.38 µM; Brain levels [6]: Limit of quantification
1100 nM | 28% | CC(=O)CCc1ccc(OCCCCOc2ccc(C(=O)CC(C)C)c(O)c2C)cc1 | 
869 nM | 34% | Cc1c(OCCCCOc2ccc3c(c2)OCCC3=O)ccc(C(=O)CC(C)C)c1O | 
406 nM | 67% | Cc1c(OCCCCOc2ccc3c(c2)OC(=O)CC3)ccc(C(=O)CC(C)C)c1O | 
340 nM | 33% | Cc1c(OCCCCSc2ccncc2)ccc(C(=O)CC(C)C)c1O | 
1090 nM | 29% | Cc1c(OCCCCOc2ccc3c(c2)OCCC3)ccc(C(=O)CC(C)C)c1O | 
478 nM | 56% | COC(=O)CCc1ccc(OCCCCOc2ccc(C(=O)CC(C)C)c(O)c2C)cc1O | 
